# MrgX1 PAM: human MrgX1 positive allosteric modulation, primary screen | Q96LB2 | B-score at 10 µM | 310,000 compounds, 0.63% hits | MrgX1-HEK293, Fluo-4 calcium flux, FDSS; stronger effect = higher value;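 active = plate-corrected calcium response at least 3 library SD above typical, normal starting fluorescence, not activating the receptor alone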;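 note: compound read alongside a low EC10 to EC30 dose of BAM8-22 agonist; peak minus trough fluorescence over baseline measured at the second addition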
# Target sequence (Q96LB2 whole entry, looked up): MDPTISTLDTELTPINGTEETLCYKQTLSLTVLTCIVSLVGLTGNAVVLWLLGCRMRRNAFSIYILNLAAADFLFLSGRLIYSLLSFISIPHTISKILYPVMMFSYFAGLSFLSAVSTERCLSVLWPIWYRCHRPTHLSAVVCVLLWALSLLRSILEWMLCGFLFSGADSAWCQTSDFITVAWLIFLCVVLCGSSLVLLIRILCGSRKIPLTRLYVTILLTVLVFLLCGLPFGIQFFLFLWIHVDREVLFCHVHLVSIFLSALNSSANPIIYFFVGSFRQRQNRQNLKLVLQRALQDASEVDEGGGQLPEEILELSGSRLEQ
# MrgX1 antag: blocks BAM8-22 activation of human MrgX1 receptor | Q96LB2 | MRGX1-HEK293 calcium flux, Fluo-4, BAM8-22 antagonism; stronger effect = lower value | B-score at 10 µM | 310,000 compounds, 1.3% hits;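 active = calcium-response B-score plate-corrected more than 3 library SD below zero, starting fluorescence within 5 deviations, no agonist response on first addition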;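 note: peak minus trough fluorescence over baseline after final BAM8-22 challenge near maximal dose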
# RGS4 pot: potentiators or activators of RGS4 | HEK293 M3R/inducible RGS4, carbachol calcium flux Fluo4; stronger effect = lower value | B-score at 10 µM | 310,000 compounds, 0.92% hits | AID 463111;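 active = B-score of the integrated calcium signal more than 4 SD below the library mean, with starting fluorescence not abnormally high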;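 note: negative B-score means reduced calcium response which marks RGS4 activation or potentiation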
#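 System: HEK293 FlpIn-TREx cells, stable M3R, doxycycline-inducible RGS4. Timing: overnight RGS4 induction, 30 min dye load 37 °C, 20 min compound RT. Also added: carbachol, ECmax concentration. Measured by: Fluo4 fluorescence kinetic imaging of calcium. Evaluation: integrated calcium ratio converted to B score.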
# RGS4 block: human RGS4 inhibition; AID 463165; P49798; B-score at 10 µM; HEK293 M3R/RGS4 inducible, Fluo-4 calcium flux; stronger effect = higher value; triggered by carbachol at its EC20; 310,000 compounds, 0.45% hits;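 active = B-score, a plate-corrected calcium signal, over three deviations above library mean, with baseline fluorescence within five deviations of library mean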;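 note: RGS4 expression induced by doxycycline in cells with stable M3 receptor; B-score is computed from the integrated fluorescence ratio over baseline after carbachol; higher B-score means a larger calcium signal and so more RGS4 inhibition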
# Target sequence (P49798 whole entry, looked up): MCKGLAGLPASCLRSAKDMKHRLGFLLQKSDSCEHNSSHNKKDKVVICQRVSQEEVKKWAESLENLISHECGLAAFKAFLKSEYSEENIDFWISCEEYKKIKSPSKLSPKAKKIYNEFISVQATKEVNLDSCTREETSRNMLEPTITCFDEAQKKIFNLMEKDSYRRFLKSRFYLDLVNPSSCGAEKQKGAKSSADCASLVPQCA
# MrgX1 agonist: human MrgX1 receptor agonism, primary screen; Q96LB2; MrgX1-HEK293 cells, Fluo-4 calcium fluorescence, agonist mode; stronger effect = higher value; B-score at 10 µM; 310,000 compounds, 0.44% hits; AID 588627;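 active = calcium response B-score plate-corrected fluorescence ratio at least 3 library SD, with starting fluorescence B-score inside 5 SD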
#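 times = overnight plating, then 30 min 37 °C plus 30 min room-temperature dye loading | assay system = stable human MrgX1 HEK293 cell line | input = fifteen thousand cells per well | signal = kinetic calcium dye fluorescence, Fluo-4 NW | dosing = compound delivered in addition one of three | read-out = B-scored fluorescence response ratio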
# * = called active by the depositor; i = inactive; x = no result shown; ! = a repeat was not active. Rows were chosen to be rich in hits. Some 3.5% of all compounds tested hit in one or more screens of this group.
SMILES,MrgX1 PAM,MrgX1 antag,RGS4 pot,RGS4 block,MrgX1 agonist
CC(/C=C1\SC(=S)N(c2ccc(C(=O)O)cc2)C1=O)=C\c1ccccc1,i,-9.62*,-8.44*,i,i
Cc1nn2c3c(cnc2c1-c1ccccc1)C(=O)CC(c1ccco1)C3 (configuration not stated),i,i,i,i,i
Cc1cccc(NC(=O)CSCC(=O)NNC(=O)c2ccoc2C)c1,i,i,i,i,i
COc1ccc(COC(=O)c2ccc(C)c(S(=O)(=O)N3CCOCC3)c2)cc1F,i,i,i,i,i
O=C(CCS(=O)(=O)Cc1ccc(Cl)cc1)NCCCN1CCN(c2ccccc2F)CC1,i,i,-10.4*,i,i
Cc1ccc(-c2nc(N)s[n+]2-c2ccccc2)cc1,i,i,-9.85*,i,i
CCN(CC)CCNC(=O)CCN1N=C(c2ccccc2)CCC1=O,i,i,i,i,i
CC1=C(C#N)c2nc(N)c(C#N)c(C)c2/C1=C\c1ccc(C)cc1,i,-5.9*,i,i,i
O=C(Nc1nc(-c2ccccc2)cs1)c1ccc(N2CCOCC2)c([N+](=O)[O-])c1,i,-7.37*,i,i,i
Cc1ccc(C2CC(=O)NC(SCc3ccccc3)=C2C#N)o1 (configuration not stated),i,i,i,i,29.6*
CCCN(CC(=O)Nc1ccc(F)c(F)c1F)C(=O)c1cc([N+](=O)[O-])ccc1N1CCOCC1,i,i,i,i,i
COc1cc(N2CCCC2)c(OC)cc1/C=C1/NC(=S)NC1=O,i,-5.37*,i,i,i
O=c1c(-c2ccc(O)cc2)coc2cc(O)ccc12,i,-7.84*,i,i,i
COc1ccc(-n2cc(-c3ccccc3)c3c(N4CC(C)OC(C)C4)ncnc32)cc1 (configuration not stated),i,i,-7.04*,i,i
Cc1ccc(/C=C/C(=O)Nc2ccc(S(=O)(=O)Nc3ncccn3)cc2)cc1,i,i,i,i,i
COc1ccc(N(CC(=O)NCc2ccccc2OC)S(=O)(=O)c2c(C)nn(C)c2C)cc1,i,-6.27*,i,i,i
CCOC(=O)N1CCC(N2CCN(Cc3ccccc3)C(CCO)C2)CC1 (configuration not stated),i,i,i,i,i
Cc1oc2c(c(=O)c1C)C(=O)CC(c1ccccc1)C2 (configuration not stated),i,i,i,i,i
COC(=O)CCCCCCCCCCN1CCCCC1,i,i,-9.2*,i,i
CCOC(=O)C1=C(C)N=c2s/c(=C\c3ccc(C(=O)O)cc3)c(=O)n2C1c1ccc(F)cc1 (configuration not stated),i,-4.81*,-7.41*,i,i
COCCn1c(=NC(=O)CCS(=O)(=O)c2ccccc2)sc2cc(F)ccc21,i,i,i,i,i
Clc1ccc(-c2ccc(CNCc3ccccn3)o2)cc1,i,i,i,i,i
COc1ccccc1C(C)NCC(=O)NC(=O)NCc1ccco1 (configuration not stated),i,i,i,i,i
OCc1cccc(Nc2ncnc3sc4c(c23)CCCCC4)c1,i,i,i,i,i
COc1ccc(C(=O)NC(=S)N2CCN(c3ccccc3OC)CC2)cc1OC,i,i,i,i,i
SMILES,MrgX1 PAM,MrgX1 antag,RGS4 pot,RGS4 block,MrgX1 agonist
Cc1oc(C)c2c(=O)ccc3c(c12)OC(N)=C(C#N)C3c1ccccc1 (configuration not stated),i,i,i,i,48.7*
O=C(Nc1ccc(Cl)cc1)Nc1cc([N+](=O)[O-])ccc1F,i,i,i,i,i
CC(C)N(CCC(=O)c1ccc2ccccc2c1)Cc1ccccc1,i,i,x,x,38.9*
c1ccc2c(c1)[nH]c1c(N3CCCC3)ncnc12,i,i,i,i,i
Cc1ccc(C(=O)NCCC(=O)N2CCCC2)cc1,i,i,i,i,i
COc1ccc(C(C[N+](=O)[O-])c2c(C)[nH]c3ccccc23)cc1OC (configuration not stated),i,i,i,i,i
CN(C)CCNC(C(=O)Nc1cccc(C(F)(F)F)c1)c1ccccc1 (configuration not stated),i,i,-7.11*,i,i
CC(=O)Nc1ccc(NC(=O)CSc2nc(N)c(NC(=O)c3ccccc3F)c(=O)[nH]2)cc1,i,i,i,i,i
C=CCc1ccc(OCCCCCN2CCOCC2)c(OC)c1,i,i,-7.48*,i,i
CCOC(=O)N1CCN(Cc2cc(=O)oc3ccc(Cl)cc23)CC1,i,i,i,i,i
CC(C)c1nnc(SCC(=O)Nc2ccc3c(c2)OCCO3)n1C,i,i,i,i,i
NC(=O)COc1ccc(-c2noc(COc3ccccc3[N+](=O)[O-])n2)cc1,i,i,i,i,i
CCC1=NN2C(=N)/C(=C/c3c(C)nn(-c4ccccc4)c3Cl)C(=O)N=C2S1,i,i,i,i,30*
CCc1ccccc1OCC(=O)Nc1ccc(S(N)(=O)=O)cc1,i,i,i,i,i
C=CCCC(=O)N1CCC(n2nccc2NC(=O)c2ccccc2C)CC1,i,i,i,i,i
COc1cccc(Nc2nc(C)cc(C)c2C(N)=O)c1,i,i,i,i,i
COc1ccccc1-n1cc(CN2CCN(CC(C)C)C(CCO)C2)cn1 (configuration not stated),i,-5.82*,i,i,i
CCOc1ccc(NC(=O)NNC(=O)COc2ccc3ccccc3c2)cc1,i,-6.7*,i,i,i
CCCCCCCCCCCCCCCCn1cc[n+](C)c1,i,-7.33*!,-9.54*!,i,i
CN(C)CCCN(C(=O)c1cc2cc([N+](=O)[O-])ccc2s1)c1nc2cc3c(cc2s1)OCCO3,i,i,i,i,i
O=C(Nc1nc(-c2cc(F)ccc2F)cs1)C1=COCCO1,i,-5.06*,i,i,i
CCOC(=O)/C(=N\O)C1=NC(C)(C)Cc2ccccc21,i,i,i,i,i

# Screening results from PubChem.
